Assays:
[1] = biological target: T1, Angiotensin-converting enzyme (Rattus norvegicus) (UniProt P47820); assay: Relative inhibitory activity against angiotensin I converting enzyme
T1 sequence (whole entry): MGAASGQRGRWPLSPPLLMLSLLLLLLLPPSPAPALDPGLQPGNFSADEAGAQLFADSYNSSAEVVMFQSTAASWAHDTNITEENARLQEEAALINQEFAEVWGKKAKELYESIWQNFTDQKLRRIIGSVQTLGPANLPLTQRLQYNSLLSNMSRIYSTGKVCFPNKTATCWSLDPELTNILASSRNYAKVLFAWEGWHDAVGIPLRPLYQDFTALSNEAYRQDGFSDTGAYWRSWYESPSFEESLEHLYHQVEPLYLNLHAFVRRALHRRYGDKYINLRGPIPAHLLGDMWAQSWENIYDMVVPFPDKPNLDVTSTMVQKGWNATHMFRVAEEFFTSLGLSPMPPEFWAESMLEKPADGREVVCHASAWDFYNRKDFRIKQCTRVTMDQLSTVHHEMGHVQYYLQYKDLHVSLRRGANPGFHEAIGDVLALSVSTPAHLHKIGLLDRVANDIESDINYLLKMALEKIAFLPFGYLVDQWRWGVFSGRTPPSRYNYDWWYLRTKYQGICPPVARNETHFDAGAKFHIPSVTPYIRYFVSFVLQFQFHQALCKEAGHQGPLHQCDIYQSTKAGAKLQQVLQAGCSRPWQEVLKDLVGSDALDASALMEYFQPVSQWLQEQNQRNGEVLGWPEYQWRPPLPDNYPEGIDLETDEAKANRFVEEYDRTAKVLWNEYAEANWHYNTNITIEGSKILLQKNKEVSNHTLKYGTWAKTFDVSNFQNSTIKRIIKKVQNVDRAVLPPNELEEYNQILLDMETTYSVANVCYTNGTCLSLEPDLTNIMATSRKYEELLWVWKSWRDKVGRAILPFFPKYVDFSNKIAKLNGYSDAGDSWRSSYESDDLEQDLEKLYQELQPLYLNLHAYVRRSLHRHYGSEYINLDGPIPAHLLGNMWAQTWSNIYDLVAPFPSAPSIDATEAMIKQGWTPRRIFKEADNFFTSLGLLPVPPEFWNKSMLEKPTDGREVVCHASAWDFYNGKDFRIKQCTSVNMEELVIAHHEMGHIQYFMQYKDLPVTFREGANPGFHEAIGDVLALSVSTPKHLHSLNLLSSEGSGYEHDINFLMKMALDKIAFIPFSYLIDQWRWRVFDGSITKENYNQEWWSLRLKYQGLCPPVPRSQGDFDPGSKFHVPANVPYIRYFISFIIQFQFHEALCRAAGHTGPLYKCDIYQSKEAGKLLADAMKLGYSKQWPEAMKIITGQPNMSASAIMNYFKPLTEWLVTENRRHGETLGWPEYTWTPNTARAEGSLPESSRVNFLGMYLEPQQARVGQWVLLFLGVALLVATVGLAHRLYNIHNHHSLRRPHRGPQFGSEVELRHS

[2] = The acid dissociation constant, pKa was determined.'a' represents value of C-terminus carboxylic acid.; assay type: physicochemical
Procedure, shortened: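 Ionization constants came from potentiometric titration at 25 °C on a thermostated automatic titrator, with pKa calculated from the pH–volume data. For one ester, constants were instead determined by the partition method in Miglyol 812–aqueous buffer systems.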

[3] = Compound was tested for its maximum lipophilicity.; assay type: physicochemical; conditions: octanol/water
Procedure, shortened: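 Shake-flask distribution coefficients in octanol–aqueous buffer across pH, run in triplicate and reported as the mean. Aqueous phases were HCl below pH 2, McIlvaine citrate-phosphate at pH 2.2–4.8, and Sorensen phosphate above pH 5, all at ionic strength 0.02. Phases were assayed before and after partitioning by UV or reversed-phase HPLC. Maximum lipophilicity was taken from the distribution–pH profile.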

[4] = biological target: T2, Angiotensin-converting enzyme (Rattus norvegicus, UniProt P47820); assay: Compound was tested for inhibitory activity against angiotensin I converting enzyme
T2 sequence (P47820 whole entry): T1 sequence (whole entry)

[5] = Ratio of biliary and urinary excretion of angiotensin converting enzyme inhibitors in male rat after intravenous dosing.; assay type: functional, Urine
[6] = The acid dissociation constant, pKa was determined. 'a' represents value of C-terminus carboxylic acid.; assay type: physicochemical
Procedure, shortened: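 Potentiometric titration at 25 °C on a thermostated automatic titrator. pKa values were calculated from pH–volume data. For one ester compound, ionization constants were instead obtained by the partition method in Miglyol 812–aqueous buffer systems.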

[7] = The acid dissociation constant, pKa was determined. a'' represents value of C-terminus carboxylic acid.; assay type: physicochemical
Procedure, shortened: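 Ionization constants measured by potentiometric titration at 25 °C on a thermostated automatic titrator, with pKa calculated from pH-volume data. For one ester prodrug, constants were instead obtained by the partition method in Miglyol 812-aqueous buffer systems.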

Compound `O=C(O)C1SC(c2ccco2)=NN1C(=O)CCS` (stereo not given) has a Relative activity [1] of 1.
In the case of `CCOC(=O)[C@H](CCc1ccccc1)N[C@@H](C)C(=O)N1N=C(C(C)(C)C)S[C@H]1C(=O)O` [UTIBAPRIL], the pKa [2] is reported as 5.4 and the “Log Dmax” value [3] is reported as 1.61.
`C[C@H](N[C@@H](CCc1ccccc1)C(=O)O)C(=O)N1N=C(C(C)(C)C)S[C@H]1C(=O)O` [UTIBAPRILAT] gave an IC50 [4] of 0.51 nM, a Ratio [5] of 14.6 and a pKa [2] of 8. For the same compound, the “Log Dmax” value [3] was 1.19.
With `O=C(O)C1SC(c2ccc(C(F)(F)F)cc2)=NN1C(=O)CCS` (stereo not given) the Relative activity [1] was 1.6.
Compound `CC(C)(C)C1=NN(C(=O)[C@H](CCCCN)N[C@@H](CCc2ccccc2)C(=O)O)[C@H](C(=O)O)S1` has an IC50 [4] of 0.7 nM.
With `O=C(O)C1SC(c2ccccc2)=NN1C(=O)CCS` (stereo not given) the Relative activity [1] was 1.3.
`O=C(O)C1SC(C23CC4CC(CC(C4)C2)C3)=NN1C(=O)CCS` (stereo not given) showed a Relative activity [1] of 1.3.
In the case of `CCOC(=O)[C@H](CCc1ccccc1)N[C@@H](C)C(=O)N1CCC[C@H]1C(=O)O`, the pKa [6] is reported as 5.49 and the “Log Dmax” value [3] is reported as -0.06.
`CC1=NN(C(=O)CCS)C(C(=O)O)S1` (stereo not given) gave a Relative activity [1] of 2.5.
With `CCC[C@H](N[C@@H](C)C(=O)N1N=C(C(C)(C)C)S[C@H]1C(=O)O)C(=O)O` the IC50 [4] was 0.6 nM.
For `C[C@H](N[C@@H](CCc1ccccc1)C(=O)O)C(=O)N1CCC[C@H]1C(=O)O` [ENALAPRILAT ANHYDROUS], the pKa [2] was 8.02 and the “Log Dmax” value [3] was -0.7.
For `O=C(O)C1SC(C2CCCCC2)=NN1C(=O)CCS` (stereo not given), the Relative activity [1] was 6.3.
In the case of `COc1ccc(C2=NN(C(=O)CCS)C(C(=O)O)S2)cc1` (stereo not given), the Relative activity [1] is reported as 1.3.
`CC(C)(C)C1=NN(C(=O)CCS)C(C(=O)O)S1` (stereo not given) gave a Relative activity [1] of 5.6.
`C[C@H](N[C@@H](CCc1ccccc1)C(=O)O)C(=O)N1N=C(c2ccccc2)S[C@H]1C(=O)O` gave an IC50 [4] of 1.5 nM.
In the case of `CCOC(=O)[C@H](CCc1ccccc1)N[C@@H](C)C(=O)N1CC2(C[C@H]1C(=O)O)SCCS2`, the pKa [2] is reported as 5.5 and the “Log Dmax” value [3] is reported as 0.87.
With `NCCCC[C@H](N[C@@H](CCc1ccccc1)C(=O)O)C(=O)N1CCC[C@H]1C(=O)O` [LISINOPRIL ANHYDROUS] the pKa [7] was 11.1 and the “Log Dmax” value [3] was -2.86.

Reference: ChEMBL document CHEMBL1125747, “Design, synthesis, and physicochemical properties of a novel, conformationally restricted 2,3-dihydro-1,3,4-thiadiazole-containing angiotensin converting enzyme inhibitor which is preferentially eliminated by the biliary route in rats” (J Med Chem, 1991)
